Screening results as filed in PubChem BioAssay.
Scp-1 inhibitor: blocks human Scp-1 phosphatase activity | Recombinant Scp1, phosphopeptide, malachite green phosphate absorbance | inhibition, % at 20 µM | Q9GZU7 | actives 0.88% (n = 340,000);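 active = inhibition above about 50% at 20 µM, limit read from the data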
Target sequence (Q9GZU7 76-261 limits assumed): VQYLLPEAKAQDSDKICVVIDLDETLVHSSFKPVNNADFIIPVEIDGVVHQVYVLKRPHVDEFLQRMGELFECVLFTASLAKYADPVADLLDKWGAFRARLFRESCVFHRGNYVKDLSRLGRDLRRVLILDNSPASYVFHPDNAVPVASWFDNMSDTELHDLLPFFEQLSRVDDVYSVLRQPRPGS
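Times: enzyme reaction 45 min at room temperature, colour 5 min, stabilisation 30 min. Material: SCP-1 catalytic fragment, aa 76-261. Medium: Acidic Tris acetate buffer with magnesium and detergent. Signal: colorimetric free-phosphate detection, absorbance 630 nm. Read-out basis: % inhibition of SCP-1 phosphate liberation. Reagent: Phosphorylated 17-residue peptide substrate.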
DNMT1 block: blocks human DNA methyltransferase DNMT1; P26358; DNMT1 molecular beacon, Hinp1I cleavage, fluorescence; inhibition (reported as % activation of signal), % at 10 µM; actives 0.83% (n = 360,000); AID 588458; in the data active = inhibition above about 50%
STEP inh: inhibitors of human striatal-enriched phosphatase STEP; recombinant STEP, OMFP fluorogenic substrate, fluorescence; inhibition, % at 20 µM; actives 0.25% (n = 360,000); AID 588621;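 active = inhibition at 20 µM, scaled per plate between control wells, above about 37%, limit read from the data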
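Measure: Control-normalized % inhibition with plate pattern correction | Test system: STEP phosphatase, cell-free reaction | Medium: pH 6.0 Bis-Tris with DTT and Tween 20 | Technique: Fluorescence, 480/540 nm | Times: Reaction 20 min, ambient temperature | Doses: Single compound dose of 20 µM, 1% DMSO final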
LMPTP inh: LMPTP (human) inhibition. recombinant LMPTP-A, OMFP fluorogenic substrate, fluorescence intensity. inhibition, % at 20 µM. actives 0.22% (n = 360,000). AID 651560;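 active = compounds that cut the enzyme signal by at least half of the control window in the single-dose screen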
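Assay system: LMPTP-A, protein tyrosine phosphatase of low molecular weight / Medium: pH 6.0 Bis-Tris buffer with DTT and Triton X-100 / Schedule: 50 min enzyme reaction at room temperature, protected from light / Measured by: endpoint fluorescence intensity from OMFP dephosphorylation / Read-out basis: % inhibition relative to no-enzyme and uninhibited control wells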
SUMO1-SIM PPI: SUMO1-SIM interaction modulation. P63165. SUMO1 binding to a labelled peptide, TR-FRET, 1 h. inhibition, % at 20 µM. actives 0.33% (n = 360,000); in the data active = inhibition above about 37%
Target sequence (P63165 whole entry, looked up): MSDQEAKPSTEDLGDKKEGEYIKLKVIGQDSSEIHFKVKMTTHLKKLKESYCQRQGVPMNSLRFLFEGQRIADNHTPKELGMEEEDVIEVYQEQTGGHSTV
CSN deneddyl inh: inhibitors of human CSN-mediated cullin deneddylation | actives 0.38% (n = 360,000) | Purified CSN, SCF-Nedd8-OG deneddylation, fluorescence polarization | inhibition, % at 12.5 µM | Q92905;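 active = pattern-corrected inhibition above about 35%, with an unprinted fluorescence ratio check between 0.5 and 1.5, limit read from the data, passing the limit was not always enough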
Target sequence (Q92905 whole entry, looked up, one chain of several): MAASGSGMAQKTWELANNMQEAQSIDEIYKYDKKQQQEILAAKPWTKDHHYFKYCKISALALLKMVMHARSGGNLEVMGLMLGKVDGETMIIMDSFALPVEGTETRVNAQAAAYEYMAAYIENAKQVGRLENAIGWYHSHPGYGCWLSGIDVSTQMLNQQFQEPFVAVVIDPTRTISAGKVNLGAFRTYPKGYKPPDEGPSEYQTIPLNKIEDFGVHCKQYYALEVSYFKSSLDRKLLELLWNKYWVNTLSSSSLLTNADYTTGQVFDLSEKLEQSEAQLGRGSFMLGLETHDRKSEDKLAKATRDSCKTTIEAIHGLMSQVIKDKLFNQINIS
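Material: purified human Csn5 enzyme expressed in HEK293T cells / Medium: Tris buffer pH 7.5, NaCl, DTT, Tween-20, trehalose, ovalbumin / Compound dosing: 12.5 µM single point / Schedule: 90 min incubation of compound, enzyme and substrate at room temperature / Signal: fluorescence polarization of the substrate / Control set: no-enzyme wells high, enzyme-with-substrate wells low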
Scp-1 conf: Scp-1 (human) inhibition, single-dose confirmed. shares compounds with Scp-1 inhibitor. recombinant SCP-1 catalytic domain, phosphate release, malachite green absorbance. inhibition, % at 20 µM. actives 61% (n = 2,500). AID 540281
MG interference: colorimetric interference in Scp-1 counter-screen | shares compounds with Scp-1 inhibitor | Colorimetric interference counterscreen, malachite green absorbance 630 nm | apparent inhibition (interference), % at 20 µM | 2,500 tested, under 10 active | AID 540313;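 also: compounds added after enzyme reaction finished so only phosphate colour detection is probed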
Scp1 DSF: binds human Scp-1, shifting its melting temperature. shares compounds with Scp-1 inhibitor. Recombinant SCP1, Sypro Orange thermal shift Tm. thermal shift relative to vanadate control, % at 40 µM. actives 25% (n = 1,500);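 active = substances whose mean melting-temperature shift, as a percentage of the reference inhibitor's shift, reaches about 5.3%, limit read from the data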
Beacon interf DR: shows spectral interference in the DNMT1 beacon assay. shares compounds with DNMT1 block. molecular beacon fluorescence, spectral interference counter-screen. IC50, µM. 200 tested, under 10 active; call rule not given here
DNMT1 inh conf: DNMT1 inhibition confirmation, single concentration; shares compounds with DNMT1 block; DNMT1 molecular beacon HinP1I cleavage, fluorescence; inhibition, % at 10 µM; actives 8% (n = 2,300);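 active = average inhibition of at least 30% in the single-concentration confirmation test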
Beacon interf: shows spectral interference in the DNMT1 beacon assay; shares compounds with DNMT1 block; DNMT1 molecular beacon spectral interference counterscreen, fluorescence 485/520; activation (fluorescence interference), % at 10 µM; actives 1% (n = 2,300); AID 602387;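 active = activation of at least 30% at 10 µM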;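 also: DNMT1 catalytic domain with a HinP1I cleavage step and a FAM/dabcyl DNA beacon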
STEP conf: STEP (human) phosphatase inhibition, single concentration confirmation; shares compounds with STEP inh; recombinant STEP, OMFP fluorogenic substrate, fluorescence; inhibition, % at 20 µM; actives 32% (n = 520); AID 623866; call rule not given here
Large screens that a line does not name were inactive (follow-up assays come after a bar, where shown). Hits are enriched below; roughly 2% of the tested compounds scored in any of these assays.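 The calls were made as follows, unless noted: active = inhibition of at least 30% at 20 µM; inactive = the rest.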

O=C(N/C(=C\c1ccco1)C(=O)N1CCCC(CO)C1)c1ccccc1 (stereo not drawn)	none
Cc1cc(Cl)ccc1N(CC(=O)NCc1ccc2c(c1)OCO2)S(C)(=O)=O	none
CCn1c(CC(=O)Nc2ccc(C)cc2)n[nH]c1=S	none
Cc1ccc(OCc2cn3cccnc3n2)cc1	none
COc1cccc2cc(C(=O)Nc3cccc(C)n3)c(=O)oc12	Scp-1 inhibitor 102, DNMT1 block 74, STEP inh 56 | Scp-1 conf 60 | MG interference inactive | Scp1 DSF inactive | DNMT1 inh conf inactive | Beacon interf inactive | STEP conf inactive
COc1ccc(Cn2c(-c3ccco3)nc3c(c(=O)c4ccccc4n3C)c2=O)cc1	Scp-1 inhibitor 91, STEP inh 80, LMPTP inh 69, SUMO1-SIM PPI 45 | Scp-1 conf inactive | MG interference inactive | STEP conf inactive
COc1cc(/C=C(\CCC(=O)O)c2nc3ccccc3s2)ccc1OCC(=O)Nc1c(Cl)cccc1Cl	Scp-1 inhibitor 75, DNMT1 block 52, STEP inh 49, SUMO1-SIM PPI 95 | Scp-1 conf 52 | MG interference inactive | Scp1 DSF inactive | Beacon interf DR inactive | DNMT1 inh conf 70 | Beacon interf inactive | STEP conf inactive
Cc1c(Cc2ccccc2)c(=O)oc2c(C)c(OCC(=O)NCC3CCC(C(=O)O)CC3)ccc12 (stereo not drawn)	Scp-1 inhibitor 85, STEP inh 65 | Scp-1 conf 56 | MG interference inactive | Scp1 DSF inactive | STEP conf inactive
Cc1c(CCC(=O)O)c(=O)oc2c(C)c(OCc3cc4c(cc3Cl)OCO4)ccc12	Scp-1 inhibitor 59, STEP inh 94, LMPTP inh 77, SUMO1-SIM PPI 81 | Scp-1 conf 39 | MG interference inactive | Scp1 DSF inactive | STEP conf 51
COc1ccc(F)cc1C(=O)C1CCCN(C(=O)c2ocnc2C)C1 (stereo not drawn)	none
O=C(N/N=C/c1ccccc1Cl)c1nc2ccc([N+](=O)[O-])cc2c(=O)[nH]1	Scp-1 inhibitor 70, STEP inh 54 | Scp-1 conf 32 | MG interference inactive | Scp1 DSF 7.5 | STEP conf inactive
O=C1NN(c2cccc(Br)c2)C(=O)/C1=C\c1ccc(N2CCOCC2)cc1	Scp-1 inhibitor 52, DNMT1 block 65, STEP inh 82, LMPTP inh 66 | Scp-1 conf 48 | MG interference inactive | Scp1 DSF inactive | DNMT1 inh conf inactive | Beacon interf inactive | STEP conf 72
O=Cc1ccccc1OCCOc1ccc([N+](=O)[O-])cc1	none
Cc1ccc(NC(=O)c2ccc(S(=O)(=O)N3CCCC3)cc2)cc1	none
CC(=O)Nc1ccc(/C=N/NC(=O)c2cc(-c3ccco3)nc3ccccc23)cc1	none
Cc1c(CC(=O)O)c(=O)oc2c(C)c(OCc3ccccc3Br)ccc12	Scp-1 inhibitor 91, STEP inh 98 | Scp-1 conf 62 | MG interference inactive | Scp1 DSF inactive | STEP conf 65
O=C(O)CC/C(=N\Nc1ccc(S(=O)(=O)N2CCCC2)cc1[N+](=O)[O-])c1cccs1	Scp-1 inhibitor 63, STEP inh 97 | Scp-1 conf 57 | MG interference inactive | Scp1 DSF 16 | STEP conf 83
CCC(=O)c1ccc(OCC(=O)OCC(=O)c2c(N)n(C)c(=O)n(C)c2=O)cc1	none
Cc1ccc(S(=O)(=O)CCC(=O)NCc2ccccc2)cc1	none
O=C(O)c1ccc(Nc2nc(-c3ccc([N+](=O)[O-])cc3)nc3ccccc23)cc1	Scp-1 inhibitor 82, STEP inh 89, LMPTP inh 63 | Scp-1 conf 57 | MG interference inactive | Scp1 DSF 9.2 | STEP conf inactive
Cc1c(NC(=O)CC(=O)Nc2c(C)n(C)n(-c3ccccc3)c2=O)c(=O)n(-c2ccccc2)n1C	none
OCCNc1nc2ccccc2nc1NCCO	none
O=C(O)C(S)C(S)C(=O)O (stereo not drawn)	Scp-1 inhibitor 96, DNMT1 block 86, STEP inh 50 | Scp-1 conf 65 | MG interference inactive | Scp1 DSF inactive | STEP conf 101
CC(NC(=O)COc1cc(=O)n(C)c2ccccc12)c1ccc2c(c1)OCCO2 (stereo not drawn)	none | Scp-1 conf inactive | MG interference inactive
CNc1[nH]c(=O)[nH]c(=O)c1N=Nc1cc(Cl)ccc1Cl	Scp-1 inhibitor 108, STEP inh 48 | Scp-1 conf 73 | MG interference inactive | Scp1 DSF inactive | STEP conf inactive
COc1ccc2cc3c(N)nn(C(=O)c4cccc([N+](=O)[O-])c4)c3nc2c1	Scp-1 inhibitor 98, DNMT1 block 77, STEP inh 98, LMPTP inh 66, SUMO1-SIM PPI 53 | Scp-1 conf 79 | MG interference inactive | Scp1 DSF inactive | DNMT1 inh conf inactive | Beacon interf inactive | STEP conf inactive
O=C(COc1ccc(/C=N/NC(=O)c2ccc(O)cc2)cc1)Nc1cccc([N+](=O)[O-])c1	Scp-1 inhibitor 96, STEP inh 74, LMPTP inh 59, CSN deneddyl inh 59 | Scp-1 conf 61 | MG interference inactive | Scp1 DSF 13 | STEP conf 94
CN(C)c1ccc(N=Cc2nc(-c3ccccc3)oc2OC(=O)c2cccc(Cl)c2)cc1	none
